ChEMBL document CHEMBL4219216, “2-Aminoquinazolin-4(3H)-one based plasmepsin inhibitors with improved hydrophilicity and selectivity” (Bioorg Med Chem, 2018)
Converted amounts (≈) assume the structure as drawn.

How the values were obtained:
Plasmepsin 4 = Plasmepsin 4 (Plasmodium falciparum, UniProt Q17SB2); test: Inhibition of Plasmodium falciparum plasmepsin 4 using DABCYL-Glu-Arg-Nle-Phe-Leu-Ser-Phe-Pro-EDANS as substrate preincubated for 30 mins followed by substrate addition measured every 1 min within 8 to 15 mins by FRET assay
Method in brief: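 Plm IV in 0.1 M NaOAc pH 4.5 with 10% glycerol; compounds tested at 0.01–100 μM, preincubated with enzyme 30 min at 37 °C. […] Fluorescence (Ex 336/Em 490 nm) read at 37 °C; rate taken from the linear interval. Triplicate; IC50 fitted from rates; pepstatin A control.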

[1] = Solubility of the compound in Tris-buffer at pH 7.4 after 16 hrs by HPLC method; type: physicochemical; settings: for solubility at 16 h: Tris buffer, pH 7.4
Method in brief: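 A DMSO stock (≈10 mg/mL) was diluted 10 µL into 2 mL of 0.05 M TRIS pH 7.4 (0.5% DMSO final) and shaken 16 h at 25 °C. After filtering off the precipitate, the solution was quantified by reversed-phase HPLC (UV 210 or 254 nm) against a methanol-diluted ≈0.05 mg/mL standard. Working range ≈0.005-0.05 mg/mL.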

Plasmepsin I = Plasmepsin I (Plasmodium falciparum, UniProt P39898); test: Inhibition of Plasmodium falciparum plasmepsin-1 using DABCYL-Glu-Arg-Nle-Phe-Leu-Ser-Phe-Pro-EDANS as substrate preincubated for 30 mins followed by substrate addition measured every 1 min within 8 to 15 mins by FRET assay
Method in brief: (§1)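 Test compounds at 0.01-100 μM preincubated with enzyme in 0.1 M NaOAc pH 4.5, 10% glycerol, for 30 min at 37 °C. […] Fluorescence (Ex 336, Em 490 nm) read at 37 °C. Rate taken from the linear interval only. Triplicate experiments, IC50 from dose-response fit.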

Plasmepsin II = Plasmepsin II (Plasmodium falciparum, UniProt P46925); test: Inhibition of Plasmodium falciparum plasmepsin-2 using DABCYL-Glu-Arg-Nle-Phe-Leu-Ser-Phe-Pro-EDANS as substrate preincubated for 30 mins followed by substrate addition measured every 1 min within 8 to 15 mins by FRET assay; method in brief: as §1
Cathepsin D = Cathepsin D (Homo sapiens, UniProt P07339); test: Inhibition of human cathepsin D using DABCYL-Glu-Arg-Nle-Phe-Leu-Ser-Phe-Pro-EDANS as substrate preincubated for 30 mins followed by substrate addition measured every 1 min within 8 to 15 mins by FRET assay
[2] = target: Plasmepsin I (Plasmodium falciparum) (UniProt P39898); test: Inhibition of Plasmodium falciparum plasmepsin-1 using DABCYL-Glu-Arg-Nle-Phe-Leu-Ser-Phe-Pro-EDANS as substrate preincubated for 30 mins followed by substrate addition measured every 1 min within 8 to 15 mins by FRET assay
Plasmepsin I (Plasmodium falciparum), sequence (P39898 whole entry, looked up): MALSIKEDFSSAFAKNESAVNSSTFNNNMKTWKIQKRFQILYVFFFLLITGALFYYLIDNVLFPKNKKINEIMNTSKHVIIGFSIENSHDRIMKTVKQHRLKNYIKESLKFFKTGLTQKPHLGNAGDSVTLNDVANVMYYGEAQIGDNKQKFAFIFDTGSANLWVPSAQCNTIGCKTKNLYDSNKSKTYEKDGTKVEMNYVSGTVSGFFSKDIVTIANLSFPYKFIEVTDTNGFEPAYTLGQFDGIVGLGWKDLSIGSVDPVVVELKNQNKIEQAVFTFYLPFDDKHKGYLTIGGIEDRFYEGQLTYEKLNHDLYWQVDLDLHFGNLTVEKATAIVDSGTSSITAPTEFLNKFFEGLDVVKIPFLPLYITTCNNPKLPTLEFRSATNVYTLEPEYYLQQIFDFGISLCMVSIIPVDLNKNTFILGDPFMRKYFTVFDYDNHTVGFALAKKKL

Cathepsin D, sequence (P07339 65-162 limits assumed): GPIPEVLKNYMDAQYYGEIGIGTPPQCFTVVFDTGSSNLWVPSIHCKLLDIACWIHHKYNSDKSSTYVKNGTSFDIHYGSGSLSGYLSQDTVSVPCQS
Cathepsin D, sequence (P07339 169-412 limits assumed): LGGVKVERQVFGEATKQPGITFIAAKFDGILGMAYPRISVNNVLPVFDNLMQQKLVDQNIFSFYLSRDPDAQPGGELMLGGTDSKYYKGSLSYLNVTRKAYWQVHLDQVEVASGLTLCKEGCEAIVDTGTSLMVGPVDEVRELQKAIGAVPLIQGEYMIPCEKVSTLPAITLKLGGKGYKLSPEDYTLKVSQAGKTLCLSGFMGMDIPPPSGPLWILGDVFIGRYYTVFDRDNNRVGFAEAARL
Plasmepsin II, sequence (P46925 whole entry): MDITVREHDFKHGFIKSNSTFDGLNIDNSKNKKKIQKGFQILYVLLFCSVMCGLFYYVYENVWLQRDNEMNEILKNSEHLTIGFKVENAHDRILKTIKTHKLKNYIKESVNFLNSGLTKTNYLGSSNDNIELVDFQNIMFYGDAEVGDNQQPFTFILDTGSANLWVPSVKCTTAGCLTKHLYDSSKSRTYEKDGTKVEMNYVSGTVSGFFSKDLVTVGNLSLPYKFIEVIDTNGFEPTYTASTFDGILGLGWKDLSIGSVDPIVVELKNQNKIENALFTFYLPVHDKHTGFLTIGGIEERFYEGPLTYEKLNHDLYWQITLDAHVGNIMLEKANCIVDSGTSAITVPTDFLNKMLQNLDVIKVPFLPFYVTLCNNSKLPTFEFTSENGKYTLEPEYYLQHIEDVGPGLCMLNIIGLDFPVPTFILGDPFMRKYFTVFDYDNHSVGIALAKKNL
Plasmepsin I, sequence (P39898 whole entry): as the sequence (P39898 whole entry, looked up) above
Plasmepsin 4, sequence (Q17SB2 whole entry): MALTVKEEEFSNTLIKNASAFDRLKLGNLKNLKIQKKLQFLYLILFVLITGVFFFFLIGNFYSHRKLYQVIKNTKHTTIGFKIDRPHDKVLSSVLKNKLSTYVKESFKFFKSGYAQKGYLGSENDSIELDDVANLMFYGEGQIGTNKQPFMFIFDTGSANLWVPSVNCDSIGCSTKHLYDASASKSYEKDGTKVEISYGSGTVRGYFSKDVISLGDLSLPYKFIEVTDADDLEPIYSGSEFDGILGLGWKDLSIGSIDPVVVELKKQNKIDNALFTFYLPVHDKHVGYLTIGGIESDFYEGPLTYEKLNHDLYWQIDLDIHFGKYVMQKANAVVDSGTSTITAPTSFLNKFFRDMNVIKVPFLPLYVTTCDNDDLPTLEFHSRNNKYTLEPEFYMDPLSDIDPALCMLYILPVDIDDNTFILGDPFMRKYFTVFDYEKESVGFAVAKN

| SMILES | IC50 (Plasmepsin 4) [nM] | solubility at 16 h [1] [µg/mL] | IC50 (Plasmepsin I) [nM] | IC50 (Plasmepsin II) [nM] | IC50 (Cathepsin D) [nM] | solubility ([1]; buffer, pH 7.4, 16 h) [µg/mL] | IC50 [2] [nM] |
| --- | --- | --- | --- | --- | --- | --- | --- |
| Nc1nc2cc(-c3ccc(CCCc4ccccc4)cc3)ccc2c(=O)n1C[C@@H]1CC[C@H](c2ccccc2)O1 | 130 | < 0.01 |  |  |  |  |  |
| CCCCCc1ccc(-c2ccc3c(=O)n(C[C@@H]4CC[C@H](c5ccccc5)O4)c(N)nc3c2)cc1 | 100 | < 0.01 |  |  |  |  |  |
| Nc1nc2cc(-c3ccccc3)cc(-c3ccc(C(=O)O)cc3)c2c(=O)n1C[C@@H]1CC[C@H](c2ccccc2)O1 | 500 |  | 600 | 280 | 20000 |  |  |
| Nc1nc2cc(-c3ccccc3)cc(-c3ccc(C(=O)O)cc3)c2c(=O)n1CC1CCCO1 (racemic) | 1400 |  | 3500 | 330 | 100000 |  |  |
| CCCCCCCCc1cc(CCC(=O)O)c2c(=O)n(CC3CCCO3)c(N)nc2c1 (racemic) | 110 |  | 20 | 22 | 430 |  |  |
| Nc1nc2cc(-c3ccc(CCCc4ccccc4)cc3)ccc2c(=O)n1CC1CCCO1 (racemic) | 100 |  | 1300 | 700 | > 100000 |  |  |
| CCCCCc1ccc(-c2cc(CCC(=O)O)c3c(=O)n(CC4CCCO4)c(N)nc3c2)cc1 (racemic) | 42 | 0.1 (≈ 0.216 µM) | 50 | 27 | 21000 |  |  |
| CCCCCc1ccc(-c2cc(-c3ccc(C(=O)O)cc3)c3c(=O)n(CC4CCCO4)c(N)nc3c2)cc1 (racemic) | 45 | 0.03 (≈ 0.0586 µM) | 2400 | 23 | 29000 |  |  |
| Nc1nc2cc(-c3ccccc3)cc(-c3cccnc3)c2c(=O)n1CC1CCCO1 (racemic) | 1500 |  | 3000 | 480 | 71000 |  |  |
| Nc1nc2cc(-c3ccc(CCCc4ccccc4)cc3)cc(CCC(=O)O)c2c(=O)n1CC1CCCO1 (racemic) | 30 |  | 740 | 80 | 13000 | 0.01 (≈ 0.0195 µM) |  |
| Nc1nc2cc(-c3ccccc3)cc(-c3ccncc3)c2c(=O)n1CC1CCCO1 (racemic) | 2400 |  | 5000 | 1000 | > 100000 |  |  |
| CCCCCc1ccc(-c2ccc3c(=O)n(CC4CCCO4)c(N)nc3c2)cc1 (racemic) | 92 |  | 700 | 75 | 3200 |  |  |
| Nc1cccc(-c2cc(-c3ccccc3)cc3nc(N)n(CC4CCCO4)c(=O)c23)c1 (racemic) | 1000 |  | 2000 | 820 | 93000 |  |  |
| Nc1nc2cc(-c3ccccc3)cc(-c3cccc(C(=O)O)c3)c2c(=O)n1CC1CCCO1 (racemic) | 1500 |  | 1000 | 500 | 98000 |  |  |
| NC(=O)c1ccc(-c2cc(-c3ccccc3)cc3nc(N)n(CC4CCCO4)c(=O)c23)cc1 (racemic) | 2500 |  | 3400 | 600 | > 100000 |  |  |
| CC(C)CC(=O)N[C@H](C(=O)N[C@H](C(=O)N[C@@H](CC(C)C)[C@@H](O)CC(=O)N[C@@H](C)C(=O)N[C@@H](CC(C)C)[C@@H](O)CC(=O)O)C(C)C)C(C)C [PEPSTATIN] | 0.3 |  | 0.42 |  |  |  | 0.42 |
| Oc1ccc(/C=C/c2cc(O)cc(O)c2)cc1 [RESVERATROL] |  |  |  |  | 138000 |  |  |
